Data as given in ChEMBL document CHEMBL1641473, “Synthesis, structure, theoretical and experimental in vitro antioxidant/pharmacological properties of α-aryl, N-alkyl nitrones, as potential agents for the treatment of cerebral ischemia” (2011).

Tests used:
Format in all cases: functional
[1] = tested on: Mus musculus; test: Neuroprotective activity in NMRI mouse assessed as protection against t-BHP-induced lethality at 150 mg/kg, ip after 30 mins relative to control; conditions: route intraperitoneal
[2] = tested on: SH-SY5Y; test: Neuroprotective activity against rotenone/oligomycin-A-induced death in human SH-SY5Y cells assessed as increase of cell viability at 1 uM after 2 hrs by MTT assay
Method in brief: (§1)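 Human SH-SY5Y neuroblastoma cells, low passage (<13), grown in 1:1 Ham's F-12/EMEM with 10% heat-inactivated FBS. Seeded at 1×10⁵ cells/well and treated before confluence in EMEM with 1% FBS. Insult was 30 µM rotenone plus 10 µM oligomycin-A for 24 h. Viability read by MTT (2 h, 37 °C, dark), then lysis and absorbance at 540 nm.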

[3] = Antioxidant activity assessed as trolox equivalents of peroxyl radical scavenging activity by ORAC assay
Method in brief: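 Fluorescein (70 nM) with 2,2'-azobis(2-methylpropionamidine) dihydrochloride (12 mM) and antioxidant in 75 mM phosphate buffer pH 7.4 at 37 °C. Fluorescence recorded every minute for 98 min. Net AUC taken against the blank and plotted against concentration; slope divided by the slope of the Trolox curve from the same assay. Duplicate wells, at least three independent assays.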

[4] = Antioxidant activity assessed as hydroxyl radical scavenging activity at 50 uM after 2 hrs by benzoic acid method
Method in brief: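 Hydroxyl radical from a Fenton reaction (Fe2+ plus H2O2 10 mmol) hydroxylates benzoate to fluorescent hydroxybenzoates. Incubation 2 h at 37 °C with or without nitrone; fluorescence read at excitation 305 nm, emission 407 nm. RSA% relative to no-nitrone control. Quadruplicate wells, at least three independent runs; mean ± SEM.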

[5] = tested on: SH-SY5Y; test: Neuroprotective activity against rotenone/oligomycin-A-induced death in human SH-SY5Y cells assessed as protective effect at 1 uM after 2 hrs by MTT assay; method in brief: as §1
[6] = tested on: Radical scavenging activity; test: Antioxidant activity of the compound assessed as DPPH radical scavenging activity at 0.5 mM after 2 hrs
Method in brief: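 DPPH radical mixed with nitrone and held 2 h at room temperature in the dark. DPPH absorbance read at 517 nm. RSA% = 100 × (A0 − Ai)/A0, with A0 and Ai the absorbance without and with nitrone. Quadruplicate wells, at least three independent runs; mean ± SEM.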

[7] = tested on: SH-SY5Y; test: Neuroprotective activity against rotenone/oligomycin-A-induced death in human SH-SY5Y cells assessed as protective effect at 10 nM after 2 hrs by MTT assay; method in brief: as §1
[8] = tested on: SH-SY5Y; test: Neuroprotective activity against rotenone/oligomycin-A-induced death in human SH-SY5Y cells assessed as increase of cell viability at 10 nM after 2 hrs by MTT assay; method in brief: as §1
[9] = tested on: Radical scavenging activity; test: Antioxidant activity of the compound assessed as DPPH radical scavenging activity at 15 mM after 2 hrs
Method in brief: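 DPPH radical added to test compound; mixture kept 2 h at room temperature in the dark, then absorbance read at 517 nm. RSA% = 100×(A0−Ai)/A0, where A0 and Ai are DPPH absorbance without and with compound. Quadruplicate wells, at least three independent runs; mean ± SEM.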

[10] = tested on: SH-SY5Y; test: Neuroprotective activity against rotenone/oligomycin-A-induced death in human SH-SY5Y cells assessed as protective effect at 1 mM after 2 hrs by MTT assay; method in brief: as §1
[11] = tested on: SH-SY5Y; test: Neuroprotective activity against rotenone/oligomycin-A-induced death in human SH-SY5Y cells assessed as increase of cell viability at 1 mM after 2 hrs by MTT assay; method in brief: as §1

| Compound | Activity [1] [%] | Activity [2] [%] | Activity (Trolox equivalents) [3] | Activity [4] [%] | Activity [5] [%] | Activity [6] [%] | Activity [7] [%] | Activity [8] [%] | Activity [9] [%] | Activity [10] [%] | Activity [11] [%] |
| --- | --- | --- | --- | --- | --- | --- | --- | --- | --- | --- | --- |
| COc1cc(Br)c(/C=[N+](\[O-])Cc2ccccc2)cc1O | 111 | 64.2 | 7.36 | 94.6 | 8.7 | 25.9 |  |  |  |  |  |
| Cc1c(C)c2c(c(C)c1O)CCC(C)(C(=O)O)O2 (stereo not drawn) |  |  | 1 | 94.3 |  |  |  |  |  |  |  |
| COc1cc(/C=[N+](\[O-])Cc2ccccc2)c(Br)cc1O |  | 62.8 | 6.4 | 95.7 | 13.4 | 40.7 |  |  |  |  |  |
| CC(C)(C)/[N+]([O-])=C/c1cccnc1Br | 76 | 60.1 | 0.01 | 95.1 | 24 | 3.9 |  |  |  |  |  |
| COc1cc(Br)c(/C=[N+](\[O-])C(C)(C)C)cc1O | 87 | 65 | 5.58 | 96.3 | 11 | 31.1 |  |  |  |  |  |
| COc1ccc2[nH]cc(CCNC(C)=O)c2c1 [MELATONIN] |  |  |  |  |  |  | 17 | 59 |  |  |  |
| CC(C)(C)/[N+]([O-])=C/c1ccccc1 | 73 | 69.6 | 0 | 94.9 | 18.6 | 1.4 |  |  |  |  |  |
| [O-]/[N+](=C\c1ccccc1)Cc1ccccc1 | 111 | 70.8 | 0.01 | 95.7 | 18.4 | 0.6 |  |  |  |  |  |
| COc1ccc2c(c1)cc(/C=[N+](\[O-])C(C)(C)C)n2C | 50 | 62.8 | 7.98 |  | 4.4 | 4.8 |  |  |  |  |  |
| COc1cc(/C=[N+](\[O-])Cc2ccccc2)ccc1O |  | 63.9 | 2.93 | 96.9 | 16.9 | 88.2 |  |  |  |  |  |
| COc1cc(Br)c(/C=[N+](\[O-])Cc2ccccc2)cc1OC | 116 | 65.3 | 0.03 | 95.1 | 3 | 0.2 |  |  |  |  |  |
| CC(C)(C)/[N+]([O-])=C/c1c[nH]c2ccccc12 | 60 | 64.1 | 3.69 |  | 8 | 1.2 |  |  |  |  |  |
| COc1cc(/C=C/C(=O)CC(=O)/C=C/c2ccc(O)c(OC)c2)ccc1O [CURCUMIN] | 106 |  |  | 96.8 |  |  |  |  | 35 |  |  |
| O=c1c(O)c(-c2ccc(O)c(O)c2)oc2cc(O)cc(O)c12 |  |  | 10.5 | 96.6 |  |  |  |  | 94.2 |  |  |
| CC(C)(C)/[N+]([O-])=C/c1cccnc1Cl | 74 | 61.4 | 0.01 | 94.9 | 0 | 1.6 |  |  |  |  |  |
| COc1cc(Br)c(/C=[N+](\[O-])C(C)(C)C)cc1OC | 70 | 63.1 | 0.03 | 96.3 | 0 | 0.8 |  |  |  |  |  |
| CC(=O)N[C@@H](CS)C(=O)O [ACETYLCYSTEINE] |  |  |  |  |  |  |  |  |  | 25 | 63.1 |
| C/[N+]([O-])=C/c1ccccc1 |  | 64.7 | 0 | 95.3 | 18.7 | 0.8 |  |  |  |  |  |
| COc1cc(/C=[N+](/C)[O-])ccc1O |  |  | 3.35 | 96.5 |  | 87.6 |  |  |  |  |  |
